In ChEMBL document CHEMBL4402517, “Rational modification of Mannich base-type derivatives as novel antichagasic compounds: Synthesis, in vitro and in vivo evaluation” (Bioorg Med Chem, 2019):

Assays:
[1] = (§1) Toxicity in BALB/c mouse infected with Trypanosoma cruzi MHOM/Pe/2011/Arequipa;DTU 5 bloodstream trypomastigote assessed as decrease in serum uric acid level in acute phase at 20 mg/kg/day, po administered for 5 consecutive days starting from day 8 post infection and measured on day 100 post infection by biochemical analysis relative to control; assay type: organism-based; parameters: scale not given: the % may be the effect or the level left; details: in vivo
Procedure, shortened: (§2)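 Female BALB/c mice (10–12 weeks, 14–20 g; groups of three) were infected i.p. with 5 × 10^5 Arequipa bloodstream trypomastigotes. Dosing was oral at 20 mg/kg/day for 5 days, from day 8 pi (acute) or day 70 pi (chronic), as a 2 mg/ml suspension in 5% DMSO/0.5% HPMC; controls received vehicle. Cyclophosphamide 200 mg/kg i.p. was given at day 80 pi. Serum was collected 2 days post-treatment and at necropsy by cardiac puncture and compared with infected untreated controls.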

[2] = as §1, with “chronic” for “acute”, “70” for “8”, “infection” for “infection and”, “infection” for “infection by biochemical analysis”; assay type: organism-based; parameters: scale not given: the % may be the effect or the level left; details: in vivo; procedure, shortened: as §2
[3] = as §1, with “change” for “decrease”, “alanine aminotransferase” for “uric acid”; assay type: organism-based; details: in vivo; procedure, shortened: as §2
[4] = Genotoxicity in Salmonella typhimurium TA1535 harboring pSK1002 assessed as survival at 0.004 mg/ml in absence of Sprague-Dawley rat liver S9 fraction metabolic activation by SOS/umu assay relative to control; assay type: toxicity; details: salmonella enterica subsp. enterica serovar typhimurium, read-out: Survival
Procedure, shortened: (§3)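 Survival of S. typhimurium TA1535/pSK1002 exposed to a range of compound concentrations with or without S9 mix in 96-well format. Survival percentage measured as the cytotoxicity arm of the SOS/umu test. Concentrations with survival ≥80% are counted as non-cytotoxic.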

[5] = Genotoxicity in Salmonella typhimurium TA1535 harboring pSK1002 assessed as survival at 0.125 mg/ml in presence of Sprague-Dawley rat liver S9 fraction metabolic activation by SOS/umu assay relative to control; assay type: toxicity, subcellular; details: salmonella enterica subsp. enterica serovar typhimurium, read-out: Survival; procedure, shortened: as §3
[6] = Genotoxicity in Salmonella typhimurium TA1535 harboring pSK1002 assessed as umu gene induction at 0.008 mg/ml in absence of Sprague-Dawley rat liver S9 fraction metabolic activation by SOS/umu assay relative to control; assay type: toxicity; details: salmonella enterica subsp. enterica serovar typhimurium, read-out: FC
Procedure, shortened: (§4)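 umu induction in S. typhimurium TA1535/pSK1002, with or without S9 mix, in 96-well format. β-galactosidase read colorimetrically with ONPG substrate. Output given as relative units and induction factor (IF). The run is valid if positive controls reach IF ≥2. A compound counts as genotoxic at IF ≥2 at a concentration giving ≥80% bacterial survival.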

[7] = as §1, with “as increase” for “as decrease”, “serum total bilirubin” for “serum uric acid”, “measured at” for “measured on”, “day 14” for “day 100”; assay type: organism-based; details: in vivo; procedure, shortened: as §2
[8] = Genotoxicity in Salmonella typhimurium TA1535 harboring pSK1002 assessed as survival at 0.008 mg/ml in presence of Sprague-Dawley rat liver S9 fraction metabolic activation by SOS/umu assay relative to control; assay type: toxicity, subcellular; details: salmonella enterica subsp. enterica serovar typhimurium, read-out: Survival; procedure, shortened: as §3
[9] = Genotoxicity in Salmonella typhimurium TA1535 harboring pSK1002 assessed as umu gene induction at 0.25 mg/ml in absence of Sprague-Dawley rat liver S9 fraction metabolic activation by SOS/umu assay relative to control; assay type: toxicity; details: salmonella enterica subsp. enterica serovar typhimurium, read-out: FC; procedure, shortened: as §4
[10] = tested on: Trypanosoma cruzi; assay: Inhibition of Trypanosoma cruzi MHOM/Pe/2011/Arequipa;DTU 5 epimastigote Fe-SOD at 6.3 uM relative to control
Procedure, shortened: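 Fe-SOD excreted by exponentially growing T. cruzi Arequipa epimastigotes cultured in supplemented MTL at 28 °C. Protein quantified by Bradford. SOD activity measured by the Beyer–Fridovich method. IC50 from inhibition curves by nonlinear regression. Mean of three independent determinations ± standard deviation.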

[11] = Genotoxicity in Salmonella typhimurium TA1535 harboring pSK1002 assessed as survival at 0.031 mg/ml in absence of Sprague-Dawley rat liver S9 fraction metabolic activation by SOS/umu assay relative to control; assay type: toxicity; details: salmonella enterica subsp. enterica serovar typhimurium, read-out: Survival; procedure, shortened: as §3
[12] = as §1, with “change” for “decrease”, “aspartate aminotransferase” for “uric acid”, “assay” for “analysis”; assay type: organism-based; details: in vivo; procedure, shortened: as §2
[13] = Genotoxicity in Salmonella typhimurium TA1535 harboring pSK1002 assessed as umu gene induction at 1 mg/ml in presence of Sprague-Dawley rat liver S9 fraction metabolic activation by SOS/umu assay relative to control; assay type: toxicity, subcellular; details: salmonella enterica subsp. enterica serovar typhimurium, read-out: FC; procedure, shortened: as §4
[14] = Genotoxicity in Salmonella typhimurium TA1535 harboring pSK1002 assessed as survival at 0.008 mg/ml in absence of Sprague-Dawley rat liver S9 fraction metabolic activation by SOS/umu assay relative to control; assay type: toxicity; details: salmonella enterica subsp. enterica serovar typhimurium, read-out: Survival; procedure, shortened: as §3
[15] = Genotoxicity in Salmonella typhimurium TA1535 harboring pSK1002 assessed as umu gene induction at 0.004 mg/ml in presence of Sprague-Dawley rat liver S9 fraction metabolic activation by SOS/umu assay relative to control; assay type: toxicity, subcellular; details: salmonella enterica subsp. enterica serovar typhimurium, read-out: FC; procedure, shortened: as §4
[16] = Genotoxicity in Salmonella typhimurium TA1535 harboring pSK1002 assessed as survival at 1 mg/ml in presence of Sprague-Dawley rat liver S9 fraction metabolic activation by SOS/umu assay relative to control; assay type: toxicity, subcellular; details: salmonella enterica subsp. enterica serovar typhimurium, read-out: Survival; procedure, shortened: as §3
[17] = Genotoxicity in Salmonella typhimurium TA1535 harboring pSK1002 assessed as umu gene induction at 0.125 mg/ml in absence of Sprague-Dawley rat liver S9 fraction metabolic activation by SOS/umu assay relative to control; assay type: toxicity; details: salmonella enterica subsp. enterica serovar typhimurium, read-out: FC; procedure, shortened: as §4
[18] = Genotoxicity in Salmonella typhimurium TA1535 harboring pSK1002 assessed as survival at 0.004 mg/ml in presence of Sprague-Dawley rat liver S9 fraction metabolic activation by SOS/umu assay relative to control; assay type: toxicity, subcellular; details: salmonella enterica subsp. enterica serovar typhimurium, read-out: Survival; procedure, shortened: as §3
[19] = Genotoxicity in Salmonella typhimurium TA1535 harboring pSK1002 assessed as survival at 0.001 mg/ml in absence of Sprague-Dawley rat liver S9 fraction metabolic activation by SOS/umu assay relative to control; assay type: toxicity; details: salmonella enterica subsp. enterica serovar typhimurium, read-out: Survival
Procedure, shortened: (§5)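 Salmonella typhimurium TA1535/pSK1002 was exposed to compounds at several concentrations with or without S9 mix, and bacterial survival % was measured. β-galactosidase induction was measured colorimetrically with ONPG substrate. Genotoxicity was counted where IF ≥ 2 at ≥80% survival; runs were valid if positive controls reached IF ≥ 2.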

[20] = Genotoxicity in Salmonella typhimurium TA1535 harboring pSK1002 assessed as survival at 0.001 mg/ml in presence of Sprague-Dawley rat liver S9 fraction metabolic activation by SOS/umu assay relative to control; assay type: toxicity, subcellular; details: salmonella enterica subsp. enterica serovar typhimurium, read-out: Survival; procedure, shortened: as §5
[21] = Genotoxicity in Salmonella typhimurium TA1535 harboring pSK1002 assessed as umu gene induction at 0.016 mg/ml in absence of Sprague-Dawley rat liver S9 fraction metabolic activation by SOS/umu assay relative to control; assay type: toxicity; details: salmonella enterica subsp. enterica serovar typhimurium, read-out: FC; procedure, shortened: as §4
[22] = Genotoxicity in Salmonella typhimurium TA1535 harboring pSK1002 assessed as umu gene induction at 0.125 mg/ml in presence of Sprague-Dawley rat liver S9 fraction metabolic activation by SOS/umu assay relative to control; assay type: toxicity, subcellular; details: salmonella enterica subsp. enterica serovar typhimurium, read-out: FC; procedure, shortened: as §4
[23] = Genotoxicity in Salmonella typhimurium TA1535 harboring pSK1002 assessed as survival at 0.25 mg/ml in absence of Sprague-Dawley rat liver S9 fraction metabolic activation after by SOS/umu assay relative to control; assay type: toxicity; details: salmonella enterica subsp. enterica serovar typhimurium, read-out: Survival; procedure, shortened: as §3

SMILES | Activity [1] | Activity [2] | Activity [3] | viability at 0.004 mg/ml [4] | viability at 0.125 mg/ml [5] | fold induction at 0.008 mg/ml [6] | Activity [7] | viability at 0.008 mg/ml [8] | fold induction at 0.25 mg/ml [9] | inhibition [10] | viability at 0.031 mg/ml [11] | Activity [12] | fold induction at 1 mg/ml [13] | viability at 0.008 mg/ml [14] | fold induction at 0.004 mg/ml [15] | viability at 1 mg/ml [16] | fold induction at 0.125 mg/ml [17] | viability at 0.004 mg/ml [18] | viability at 0.001 mg/ml [19] | viability at 0.001 mg/ml [20] | further results
O=C(Cn1ccnc1[N+](=O)[O-])NCc1ccccc1 [BENZNIDAZOLE] | <= 10% | <= 30% | > 10% | – | – | – | – | – | – | – | – | – | – | – | – | – | – | – | – | – | –
O=C(CCN1CCN(c2ccc(Cl)cc2)CC1)c1ccc(O)cc1 | – | – | – | 140% | 113% | 0.71 | <= 10% | 109% | 0.49 | > 50% | 107% | > 10% | 0.38 | 128% | 0.71 | 213% | 0.45 | 108% | 104% | 106% | fold induction at 0.016 mg/ml [21]: 0.66; fold induction at 0.125 mg/ml [22]: 0.84; viability at 0.25 mg/ml [23]: 152%
O=C(CCN1CCN(c2ccc(C(F)(F)F)cc2)CC1)c1ccc(O)cc1 | <= 30% | <= 10% | > 10% | 127% | 138% | 0.75 | > 40% | 104% | 0.52 | > 50% | 112% | > 10% | 0.37 | 133% | 0.77 | 216% | 0.7 | 112% | 114% | 106% | fold induction at 0.016 mg/ml [21]: 0.74; fold induction at 0.125 mg/ml [22]: 0.63; viability at 0.25 mg/ml [23]: 149%
